Measured values published in ChEMBL document CHEMBL3352816, “Synthesis and antiproliferative activity of imidazo[2,1-b][1,3,4]thiadiazole derivatives” (Bioorg Med Chem Lett, 2014).
Activity calls are given as the source filed them. No cut-off for these calls is given here.

Legend:
[1] = Growth inhibition of human Melanoma cells; type: functional; settings: Melanoma cell
[2] = Growth inhibition of human CNS cancer cells; type: functional; settings: Cancer cell lines
[3] = Growth inhibition of human Prostate cancer cells; type: functional; settings: Cancer cell lines
[4] = Growth inhibition of human Colon cancer cells; type: functional; settings: Cancer cell lines; for CC50: read-out: LC50 (the source's name)
[5] = Growth inhibition of human Renal cancer cells; type: functional; settings: Cancer cell lines
[6] = Growth inhibition of human Breast cancer cells; type: functional; settings: Cancer cell lines
[7] = Growth inhibition of human NSCLC cells; type: functional
[8] = Growth inhibition of human Leukemia cells; type: functional; settings: for GI50 / TGI: Leukemia cell
[9] = Growth inhibition of human Ovarian cancer cells; type: functional; settings: Cancer cell lines
REH [10] = assay: Cytotoxicity against human REH cells assessed as reduction in cell viability at 10 to 250 uM after 24 to 72 hrs by trypan blue exclusion assay; type: functional, cell-based
How it was run: (§1)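 Reh, K562 and Nalm6 leukemic cells were treated with 10, 50, 100 and 250 µM or with 0.1, 0.5, 1, 5 and 10 µM (compounds dissolved in DMSO). Viability was scored by trypan blue after 24, 48 and 72 h. DMSO-treated cells served as vehicle control.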

REH [11] = assay: Cytotoxicity against human REH cells assessed as reduction in cell viability at 100 to 250 uM after 48 to 72 hrs by MTT assay; type: functional, cell-based
How it was run: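 MTT viability read-out in leukemic cells treated with 10, 50, 100 and 250 µM or with 0.1, 0.5, 1, 5 and 10 µM. Cells harvested after 48 and 72 h. Compounds dissolved in DMSO.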

NALM-6 = assay: Cytotoxicity against human NALM6 cells assessed as reduction in cell viability at 10 to 250 uM after 24 to 72 hrs by trypan blue exclusion assay; type: functional, cell-based; how it was run: as §1
K562 = assay: Cytotoxicity against human K562 cells assessed as reduction in cell viability at 10 to 250 uM after 24 to 72 hrs by trypan blue exclusion assay; type: functional, cell-based; how it was run: as §1

For O=Cc1c(-c2ccc([N+](=O)[O-])cc2)nc2sc(Cc3ccccc3)nn12, the GI50 [1] was 3.7 µM, the TGI [1] was 42.7 µM and the GI50 [2] was 2.9 µM. The LC50 [2] was 83.2 µM, the TGI [2] was 26.9 µM and the GI50 [3] was 3 µM. The TGI [3] was 50.1 µM, the GI50 [4] was 3.1 µM and the TGI [4] was 31.6 µM. It also gave a CC50 [4] of 85.1 µM, a GI50 [5] of 3.7 µM and a TGI [5] of 58.9 µM. It also gave a GI50 [6] of 2.8 µM, an LC50 [6] of 83.2 µM and a TGI [6] of 26.3 µM. For the same compound, the GI50 [7] was 2.9 µM, the LC50 (concentration killing 50% of cells) [7] was 95.5 µM and the TGI [7] was 45.7 µM. It also gave an LC50 (concentration causing 50% net cell kill) [8] of 69.2 µM, a GI50 [8] of 5.9 µM and a TGI [8] of 26.3 µM. The GI50 [9] was 4.1 µM and the TGI [9] was 39.8 µM.
With O=[N+]([O-])c1ccc(-c2nc3sc(Cc4ccccc4)nn3c2Br)cc1 the GI50 [1] was 40.7 µM, the GI50 [2] was 3.4 µM and the TGI [2] was 47.9 µM. The GI50 [3] was 42.7 µM, the GI50 [4] was 52.5 µM and the TGI [4] was 83.2 µM. The GI50 [5] was 3.7 µM, the TGI [5] was 64.6 µM and the GI50 [6] was 17.4 µM. It also gave a TGI [6] of 79.4 µM, a GI50 [7] of 12.6 µM and a TGI [7] of 56.2 µM. It also gave a GI50 [8] of 69.2 µM, a GI50 [9] of 6.3 µM and a TGI [9] of 83.2 µM.
Clc1ccc(-c2cn3nc(Cc4ccccc4)sc3n2)cc1 gave a GI50 [1] of 3.7 µM, an LC50 [1] of 21.9 µM and a TGI [1] of 8.9 µM. For the same compound, the GI50 [2] was 5 µM, the LC50 [2] was 34.7 µM and the TGI [2] was 13.8 µM. For the same compound, the Activity (REH [10]) was “Active”, the Activity (REH [11]) was “Active” and the GI50 [3] was 2.9 µM. The TGI [3] was 8.1 µM, the CC50 ([3]; read-out: LC50 (the source's name)) was 23.4 µM and the Activity (NALM-6) was “Active”. The GI50 [4] was 2.2 µM, the TGI [4] was 5.3 µM and the CC50 [4] was 14.1 µM. It also gave a GI50 [5] of 2.6 µM, an LC50 [5] of 15.1 µM and a TGI [5] of 5.9 µM. For the same compound, the GI50 [6] was 4 µM, the LC50 [6] was 49 µM and the TGI [6] was 12 µM. The Activity (K562) was “Active”, the GI50 [7] was 7.6 µM and the LC50 (concentration killing 50% of cells) [7] was 57.5 µM. The TGI [7] was 20.9 µM, the LC50 (concentration causing 50% net cell kill) [8] was 95.5 µM and the GI50 [8] was 2.1 µM. For the same compound, the TGI [8] was 23.4 µM, the GI50 [9] was 4.6 µM and the LC50 [9] was 30.9 µM. It also gave a TGI [9] of 10.5 µM.
In the case of N#CSc1c(-c2ccccc2)nc2sc(Cc3ccccc3)nn12, the GI50 [1] is reported as 20.9 µM, the TGI [1] is reported as 85.1 µM and the GI50 [2] is reported as 4.4 µM. It also gave a TGI [2] of 77.6 µM, a GI50 [3] of 15.5 µM and a TGI [3] of 40.7 µM. It also gave a GI50 [4] of 11.2 µM, a TGI [4] of 91.2 µM and a GI50 [5] of 15.1 µM. The LC50 [5] was 95.5 µM, the TGI [5] was 70.8 µM and the GI50 [6] was 7.4 µM. It also gave a TGI [6] of 75.9 µM, a GI50 [7] of 6 µM and an LC50 (concentration killing 50% of cells) [7] of 97.7 µM. For the same compound, the TGI [7] was 75.9 µM, the GI50 [8] was 13.5 µM and the TGI [8] was 57.5 µM. The GI50 [9] was 9.8 µM, the LC50 [9] was 97.7 µM and the TGI [9] was 79.4 µM.
Work on CO[C@H]1/C=C/O[C@@]2(C)Oc3c(C)c(O)c4c(O)c(cc(O)c4c3C2=O)NC(=O)/C(C)=C\C=C\[C@H](C)[C@H](O)[C@@H](C)[C@@H](O)[C@@H](C)[C@H](OC(C)=O)[C@@H]1C [RIFAMYCIN] yielded a GI50 [1] of 15.5 µM, a GI50 [2] of 21.4 µM and a GI50 [3] of 10 µM. For the same compound, the GI50 [4] was 10 µM, the GI50 [5] was 15.9 µM and the GI50 [6] was 16.6 µM. It also gave a GI50 [7] of 14.5 µM, a GI50 [8] of 3.2 µM and a GI50 [9] of 18.6 µM.
O=Cc1c(-c2ccc(F)cc2)nc2sc(CCC3CCCCC3)nn12 showed a GI50 [1] of 21.9 µM, a TGI [1] of 87.1 µM and a GI50 [2] of 7.1 µM. The TGI [2] was 67.6 µM, the GI50 [3] was 7.4 µM and the GI50 [4] was 5.9 µM. It also gave a TGI [4] of 63.1 µM, a GI50 [5] of 14.1 µM and a TGI [5] of 93.3 µM. The GI50 [6] was 11.8 µM, the TGI [6] was 61.7 µM and the GI50 [7] was 13.2 µM. It also gave a TGI [7] of 75.9 µM, a GI50 [8] of 10.2 µM and a TGI [8] of 70.8 µM. It also gave a GI50 [9] of 12.3 µM and a TGI [9] of 97.7 µM.
COc1ccc(-c2nc3sc(Cc4ccccc4)nn3c2SC#N)cc1 gave a GI50 [1] of 5.8 µM, an LC50 [1] of 89.1 µM and a TGI [1] of 77.6 µM. For the same compound, the GI50 [2] was 3.9 µM, the TGI [2] was 55 µM and the GI50 [4] was 4.1 µM. The TGI [4] was 61.7 µM, the GI50 [5] was 7.9 µM and the TGI [5] was 70.8 µM. The GI50 [6] was 4.8 µM, the TGI [6] was 60.3 µM and the GI50 [7] was 4.6 µM. It also gave an LC50 (concentration killing 50% of cells) [7] of 83.2 µM, a TGI [7] of 52.5 µM and a GI50 [8] of 3.6 µM. It also gave a TGI [8] of 72.4 µM, a GI50 [9] of 5.6 µM and a TGI [9] of 56.2 µM.
